Consider three compounds from ChEMBL document CHEMBL1926521, “Arylcyanoacrylamides as inhibitors of the Dengue and West Nile virus proteases” (Bioorg Med Chem, 2011).

In general, inhibition refers to how much of the control response was suppressed. A lower inhibition goes with little suppression. The term Ki denotes the equilibrium dissociation constant of an inhibitor or competing ligand from its target. The low end stands for a stronger hold on the target, the high end for a looser hold on the target.

The subject of experiment [1] is Dengue virus. In words: Inhibition of Dengue virus NS2B-NS3 protease expressed in Escherichia coli BL21 lambda (DE3) using Abz-NleKRRS-3-(NO2)Y as substrate at 50 uM preincubated for 15 mins before substrate addition measured up to 15 mins by spectrofluorimetry. An outline of the steps: (§1)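 Single-concentration screen against His-tagged NS2B-NS3 protease (Ni²⁺-affinity purified from E. coli). Enzyme was 100 nM for Dengue or 150 nM for West Nile. Inhibitor at 50 µM was preincubated 15 min with enzyme, then internally quenched FRET substrate (final 50 µM) was added. Read at ex 320/em 405 nm for 15 min. Rate taken as RFU/s; % inhibition is the mean of triplicates.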

The test system of experiment [2] is West Nile virus. In words: Inhibition of West Nile virus NS2B-NS3 protease expressed in Escherichia coli BL21 lambda (DE3) using Abz-GLKRGG-3-(NO2)Y as substrate at 50 uM preincubated for 15 mins before substrate addition measured up to 15 mins by spectrofluorimetry. A digest of the protocol: as §1
The target in experiment [3] is T1, Prothrombin (Homo sapiens, UniProt P00734). In words: Inhibition of human thrombin using Boc-VPR-AMC as substrate at 25 uM preincubated for 15 mins before substrate addition measured up to 10 mins by spectrofluorimetry.
The nature of experiment [4]: Inhibition of Dengue virus NS2B-NS3 protease expressed in Escherichia coli BL21 lambda (DE3) using Abz-NleKRRS-3-(NO2)Y as substrate compound preincubated for 15 mins before substrate addition measured up to 15 mins by spectrofluorimetry.
Experiment [5] in a line: Inhibition of West Nile virus NS2B-NS3 protease expressed in Escherichia coli BL21 lambda (DE3) using Abz-GLKRGG-3-(NO2)Y compound preincubated for 15 mins before substrate addition measured up to 15 mins by spectrofluorimetry.
In experiment [6] the target is T1, Prothrombin. The experiment in a line: Inhibition of human thrombin using Boc-VPR-AMC as substrate compound preincubated for 15 mins before substrate addition measured up to 10 mins by spectrofluorimetry.
The nature of experiment [7]: Selectivity ratio of Ki for human thrombin to Ki for Dengue virus NS2B-NS3 protease.
A short description of experiment [8]: Selectivity ratio of Ki for human thrombin to Ki for West Nile virus NS2B-NS3 protease.
Experiment [9] deals with Dengue virus. In words: Binding affinity to Dengue virus NS2B-NS3 protease catalytic center assessed as quenching of Trp50 intrinsic fluorescence.
Experiment [10] deals with Dengue virus. The experiment in a line: Binding affinity to Dengue virus NS2B-NS3 protease catalytic center assessed as quenching of Trp50 intrinsic fluorescence in presence of aprotinin.

Activity calls are given as the source filed them. The calls are words filed in the database; no cut-off is given here.

With `N#C/C(=C\c1ccc(O)cc1)C(N)=O`, the inhibition was determined as 51.7% in [1], 55% in [2] and 24.4% in [3]. The results for the Ki in experiment [4], in experiment [5] and in [6] were 35.7 µM, 44.6 µM and 102 µM, respectively. The results for the Ratio Ki in experiment [7] and in experiment [8] were 2.8 and 2.3, respectively.

Consider `N#C/C(=C\c1ccc(N2CCOCC2)o1)C(=O)NC1CC1`, for which the inhibition amounted to 10.5% in [1], 24% in [2] and 47% in experiment [3]. Also, the Ki is 184 µM in experiment [4], over 200 µM in experiment [5] and 23.4 µM in [6].

Consider `CC(C)c1ccc(/C=C(\C#N)C(=O)NCC2CCCO2)cc1` (configuration not stated), for which the inhibition in experiment [1] was 28.2%; in experiment [2], 46.3%; in experiment [3], 14.4%. For the same compound, the Ki is 98.1 µM in experiment [4], 101 µM in experiment [5] and 165 µM in experiment [6]. Moreover, the outcome in experiment [9] was Active. For the same compound, the outcome in experiment [10] was inactive.
